Screens (PubChem BioAssay)
DDE Tn6 FP inh = inhibitors of Tn6 peptide binding to human fibrin DD(E). P02675. Fibrin DD(E) TRITC-Tn6 fluorescence polarization displacement. inhibition, % at 8.3 µM. hit rate 0.21% among 370,000;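 active = inhibition above a per-campaign cutoff: mean of compounds within control limits plus 3 SD, cut at about 15% in these data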;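 also: 0% = median of all compound wells on the plate and 100% = blocking peptide control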
HTRA1 inhibitor = inhibitors of human serine peptidase HTRA1 | inhibition, % at 5.96 µM | recombinant HTRA1, FP-rhodamine activity-based probe, fluorescence polarization | hit rate 0.5% among 340,000 | Q92743; in the data active = inhibition above about 36%;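 also: 0% = enzyme with DMSO and 100% = wells lacking enzyme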
TCR CD3 inh = blocks the human TCR-CD3 interaction; hit rate 0.37% among 360,000; AID 651800; inhibition, % at 9.4 µM; TAMRA-labeled TCR probe fluorescence, biochemical; in the data active = inhibition above about 19%;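 also: recombinant mutant TCR 2C K166C tagged with TAMRA read by polarization; 0% = receptor in buffer alone and 100% = receptor with positive control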
ABHD4 inh = ABHD4 (mouse) inhibition, primary FP screen | hit rate 0.54% among 370,000 | purified mABHD4, FP-Rh probe fluorescence polarization | inhibition, % at 8.92 µM | Q8VD66;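 active = inhibition exceeding the mean over every tested compound plus 3 SD, cut at about 30% in these data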;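 also: 0% = plate median of compound wells and 100% = S159A mutant with DMSO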
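Test system: mouse ABHD4 enzyme, wild type. Reagent: FP-Rh fluorescent activity-based probe, added after compound pre-incubation. Timing: pre-incubation 45 min, probe exposure 60 min, at 25 °C. Technique: FP readout, ex 525 nm / em 598 nm. Benchmarks: high control S159A mutant with DMSO, low control median of compound wells.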
DDE Tn7 FP inh = disrupts Tn7 cyclic peptide binding to fibrin D-Dimer-E complex | FP displacement of FITC-Tn7 peptide from fibrin DD(E); 0% = median of compound wells per plate | inhibition, % at 8.3 µM | hit rate 0.13% among 370,000;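 active = inhibition above the mean of compounds falling within the control limits plus 3 SD of them, cut at about 14% in these data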;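 also: 0% = plate median of compound wells and 100% = 10 µM Aha-Tn7 peptide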
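Also added: labelled Tn7 tracer, 0.1 µM; Assay system: human fibrin DD(E) protein; Amount: 2 µM fibrin DD(E); Schedule: 10 min compound pre-incubation, 3 h probe incubation at room temperature; Repeats: one replicate per compound; Read-out basis: percent inhibition; Measured by: fluorescence polarization of the labelled Tn7 tracer.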
SIAE primary = inhibitors of human sialic acid acetylesterase SIAE; Q9HAT2; SIAE FP-Rh probe binding, fluorescence polarization; inhibition, % at 9.66 µM; hit rate 0.69% among 370,000; AID 1053197;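 active = inhibition above a cutoff: mean of compounds within the control limits plus 3 SD of those, cut at about 17% in these data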;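 also: 0% = plate median of compound wells and 100% = probe without SIAE protein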
Target sequence (Q9HAT2 whole entry, looked up): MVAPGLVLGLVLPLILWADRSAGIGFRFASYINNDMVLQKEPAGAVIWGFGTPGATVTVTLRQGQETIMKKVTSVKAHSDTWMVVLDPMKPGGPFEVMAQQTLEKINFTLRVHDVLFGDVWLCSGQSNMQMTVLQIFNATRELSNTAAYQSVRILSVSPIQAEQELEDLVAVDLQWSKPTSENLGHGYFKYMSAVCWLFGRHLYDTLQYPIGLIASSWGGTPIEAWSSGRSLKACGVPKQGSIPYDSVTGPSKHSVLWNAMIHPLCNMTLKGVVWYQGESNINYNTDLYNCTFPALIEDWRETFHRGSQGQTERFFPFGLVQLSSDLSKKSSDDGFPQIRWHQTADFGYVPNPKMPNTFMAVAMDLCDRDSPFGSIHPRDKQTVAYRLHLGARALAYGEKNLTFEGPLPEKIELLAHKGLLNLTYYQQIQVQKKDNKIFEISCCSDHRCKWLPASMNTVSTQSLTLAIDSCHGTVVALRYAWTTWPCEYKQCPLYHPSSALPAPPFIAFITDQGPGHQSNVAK
SIAE inh conf = human SIAE inhibition, confirmation. hit rate 13% among 2,300. SIAE FP-Rh activity-based probe, fluorescence polarization. shares compounds with SIAE primary. inhibition, % at 9.66 µM. AID 1117263;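 active = mean inhibition of the replicates above the hit cutoff set in the primary screen, cut at about 17% in these data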;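 also: 0% = SIAE with DMSO and probe and 100% = probe without SIAE; inhibitors lower polarization as more probe stays unbound to SIAE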
Active calls of the source: *; . = not tested or not shown. Only some compounds are listed: those with a hit (about 1.8% of all), similar ones and a draw of the others.

SMILES | DDE Tn6 FP inh | HTRA1 inhibitor | TCR CD3 inh | ABHD4 inh | DDE Tn7 FP inh | SIAE primary | SIAE inh conf
COc1ccc(C(=O)OCC(=O)c2ccc(CNC(C)=O)s2)cc1 | -1 | 0 | 6 | 3 | 8 | 24* | -1
CSc1nc(NC(C)(C)C)nc(N2CCOCC2)n1 | -3 | 5 | 1 | -2 | -2 | 0 | .
CCn1ncc(/C=N\NC(=O)c2ccc3c(c2)c(C)c(C)n3Cc2ccccc2)c1C | -10 | -33 | 7 | -2 | -8 | 38* | -8
CC(=O)c1ccc(S(=O)(=O)N(CC(=O)NC2CC2)Cc2ccc(F)cc2)cc1 | -3 | 0 | -3 | 1 | 1 | 3 | .
Cc1c(/C=N/O)c2ccccn2c1C(=O)c1ccc(F)cc1 | 2 | -3 | 6 | 2 | 5 | 17* | 8
Cc1ccc(OS(=O)(=O)c2ccc(N3C(=O)CCC3=O)cc2)cc1 | -3 | 3 | 1 | -1 | 5 | 1 | .
COc1ccc(CCNC(=O)CSc2nnc(CNc3ccc(Cl)cc3)o2)cc1OC | 7 | -2 | 8 | 0 | 7 | -5 | .
C/C(=N\NC(=S)NC(C)C)c1cccc([N+](=O)[O-])c1 | -8 | 6 | 7 | 1 | 6 | 20* | -1
Cc1cc(C)c(NC(=O)CNC(=O)COC(=O)/C=C/c2cccs2)c(C)c1 | -4 | 0 | 0 | 4 | 6 | 1 | .
CC1CCN(C(=O)CSc2nnc(CNC(=O)c3ccco3)o2)CC1 | 4 | 2 | -2 | 0 | 0 | 22* | 1
CN(c1ccccc1)S(=O)(=O)c1cccc(NC(=O)CSc2ncn[nH]2)c1 | 3 | -9 | -4 | -7 | -3 | 18* | 0
Cc1ccc(NC2CCCN(C(=O)CN3C(=O)CSC3=O)C2)cc1C (stereo not drawn) | 8 | -1 | 4 | -2 | 4 | 7 | .
CCc1ccccc1NNC(=O)c1snnc1C | -8 | . | 2 | 2 | -2 | 17* | 4
CCN(CC)c1ccc(NC(=S)NC(=O)c2cccs2)cc1 | -1 | 6 | -6 | 11 | 0 | 17* | -1
O=C(Nc1cccc(/C=C/c2ccccn2)c1)c1ccc(-n2cncn2)c([N+](=O)[O-])c1 | 5 | -24 | -2 | -13 | -3 | 19* | -17
CC(C(=O)Nc1c2c(cc3c1CCC3)CCC2)N1CCCC1 (stereo not drawn) | 0 | 2 | 1 | -3 | 0 | 20* | -7
CS(=O)(=O)N[C@@H]1C[C@@H]2O[C@@H](CO)CC[C@@H]2O[C@@H]1CCc1ccc(/C=C/c2ccccc2)cc1 | -2 | . | . | -6 | -1 | 4 | .
CCCCC(=O)N(C)c1c(C)nc2ccc(C(=O)Nc3cccc(OC)c3)cn12 | -3 | . | 0 | -14 | 2 | 0 | .
CCOc1ccc(CN2CCNC(=O)C2CC(=O)NCc2ccccn2)cc1 (stereo not drawn) | 2 | -4 | 4 | 1 | 7 | 18* | -4
Cc1ccc2c(c1)C(CS(=O)(=O)NCc1ccc(F)cc1)NC2 (stereo not drawn) | 7 | . | . | -4 | 5 | 4 | .
CC(C)C1N=C2c3ccccc3N=C(SCC(=O)NCCc3ccc(S(N)(=O)=O)cc3)N2C1=O (stereo not drawn) | 2 | 7 | -1 | 0 | 5 | 4 | .
O=C(NC1CCCCN(Cc2cccc(F)c2)C1=O)c1ccc(F)cc1 (stereo not drawn) | 1 | . | . | 4 | 4 | 0 | .
Cc1ccc(C)c(NC(=O)CCC(=O)N/N=C/c2cc([N+](=O)[O-])ccc2O)c1 | -4 | 1 | 15 | 4 | 6 | 14 | .
COc1ccc2ccccc2c1/C=N/NC(=S)Nc1cc(S(=O)(=O)N2CCOCC2)ccc1N1CCOCC1 | 5 | -21 | 4 | 6 | 8 | 1 | .
Oc1ccc(/C=N/Nc2ccnc3cc(Cl)ccc23)c(O)c1 | -13 | 10 | -11 | 15 | -6 | 27* | 36*
CC(C)c1ccc(NC(=S)Nc2cccc3ccccc23)cc1 | 5 | -6 | 1 | -1 | -1 | 18* | 5
CN(C)C(=O)c1cnc(Cc2c[nH]c3ccccc23)c(I)c1 | 4 | . | -4 | 6 | 9 | 18* | -5
Cc1nc2c3ccccc3nc(NNC(=O)CCC(=O)N3CCC(C)CC3)n2n1 | 4 | -17 | -4 | 1 | 7 | 23* | 3
